GPR7 antagonist – GPR7 receptor antagonists, primary screen, cell-based, fluorescence, single concentration; AID 1861, 2009; hit rate 1.1% among 290,000; GPR7-expressing cells, fluorescence antagonist assay; inhibition, % at 4.4 µM; Neuropeptides B/W receptor type 1 (Homo sapiens), P48145; in the data active = inhibition above about 16%, passing the limit was not always enough;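 note: cells stimulated with the agonist NPW; 0% = agonist with vehicle and 100% = vehicle without agonist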
Target sequence (P48145 whole entry, looked up): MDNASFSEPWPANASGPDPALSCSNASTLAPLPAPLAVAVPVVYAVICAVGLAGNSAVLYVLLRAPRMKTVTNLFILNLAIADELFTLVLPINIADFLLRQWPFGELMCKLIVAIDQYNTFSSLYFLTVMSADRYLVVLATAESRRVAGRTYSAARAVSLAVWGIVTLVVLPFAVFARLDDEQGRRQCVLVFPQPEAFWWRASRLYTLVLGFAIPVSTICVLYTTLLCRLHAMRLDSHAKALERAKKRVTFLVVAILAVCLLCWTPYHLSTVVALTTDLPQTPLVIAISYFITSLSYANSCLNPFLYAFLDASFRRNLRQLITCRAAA
OX1R antag-1 – OX1R (HCRTR1) antagonists, primary screen, fluorescence, CHO/OX1R cells, Fluo-8 calcium, orexin A; Orexin/Hypocretin receptor type 1 (Homo sapiens), O43613; Fluo-8 calcium fluorescence; inhibition, % at 5 µM; hit rate 0.43% among 330,000;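 active = inhibition above its plate's threshold, mean inhibition of all tested compounds on the plate plus 3 SD, cut at about 37% in these data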;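 note: 0% = orexin A challenge wells and 100% = SB-334867-A antagonist wells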
TAAR1 ag – human TAAR1 agonists, primary screen, Fluo-8 calcium fluorescence, CHO RD-HGA16 cells; activation, % at 3 µM; vehicle wells 0%, saturating PEA agonist 100%; AID 624467, 2012; Trace amine-associated receptor 1 (Homo sapiens), Q96RJ0; hit rate 0.99% among 360,000;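 active = activation above the mean activation of all test compounds in the run plus 3 SD, cut at about 38% in these data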
Target sequence (Q96RJ0 whole entry, looked up): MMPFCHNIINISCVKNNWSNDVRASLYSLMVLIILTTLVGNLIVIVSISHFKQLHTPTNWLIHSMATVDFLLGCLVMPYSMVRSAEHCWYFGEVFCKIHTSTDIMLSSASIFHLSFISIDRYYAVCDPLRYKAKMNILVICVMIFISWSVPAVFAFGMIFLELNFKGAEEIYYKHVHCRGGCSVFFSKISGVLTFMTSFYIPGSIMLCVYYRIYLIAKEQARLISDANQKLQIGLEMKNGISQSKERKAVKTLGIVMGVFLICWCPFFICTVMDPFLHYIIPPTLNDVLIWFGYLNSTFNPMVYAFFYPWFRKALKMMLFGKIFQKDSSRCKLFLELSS
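Repeats: no replicates (n 1) | Material: CHO-derived RD-HGA16 cells with stable Gα16 and human TAAR1 | Technique: Kinetic Fluo-8 calcium fluorescence | Schedule: 17-24 h seeding, 75 min 37 °C dye, 30 min RT | Evaluation: % activation from peak over basal fluorescence ratio, DMSO-to-PEA scaled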
OX1R antag-2 – antagonists of human orexin 1 receptor (OX1R) | OX1R-expressing cells, FRET antagonist read-out | inhibition, % at 6.6 µM | AID 485270, 2010 | hit rate 1.8% among 330,000 | Orexin/Hypocretin receptor type 1 (Homo sapiens), O43613; in the data active = inhibition mostly above about 38%, no sharp cut-off; inactive = mostly below about 40%;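 note: 0% = agonist challenge alone and 100% = reference antagonist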
CHO parental Ca – ATP-evoked calcium signal inhibitors, parental CHO, primary screen, counter-screen for OX1R antagonist project, cell-based, fluorescence, Fluo-8 calcium dye; parental CHO-K1, ATP-induced calcium, Fluo-8 fluorescence; inhibition, % at 5.6 µM; hit rate 0.63% among 330,000; AID 463079, 2010;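 active = inhibition above that plate's mean sample inhibition plus 3 SD, cut at about 26% in these data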;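 note: 0% = ATP-challenged DMSO wells and 100% = DMSO wells without ATP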
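Measured by: calcium-sensitive Fluo-8 fluorescence / Test system: CHO parental line / Controls: ATP-challenged DMSO wells low, unchallenged DMSO wells high / Measure: % inhibition / Compound: single nominal dose of 5.6 µM per compound / Replicates: single well per compound, no replicates / Reagent: ATP as calcium-mobilizing challenge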
TAAR1 antag – human TAAR1 antagonists, primary screen, Fluo-8 calcium fluorescence, CHO RD-HGA16 cells. antagonist. inhibition, % at 3 µM. hit rate 1.5% among 360,000;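 active = inhibition above a per-plate cutoff, the mean inhibition of test compounds on that plate plus 3 SD, cut at about 49% in these data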;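 note: 0% = DMSO plus EC80 beta-PEA response and 100% = DMSO alone without agonist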
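Test system – hTAAR1-expressing CHO RD-HGA16 cells, Gα16-coupled · Reagent – β-PEA at EC80 concentration, post-compound challenge · Compound dosing – 3 µM, single point · Timing – 140 s kinetic read after compound, 140 s after agonist · Detection – Fluo-8 intracellular calcium dye fluorescence, real-time kinetic reads · Control set – DMSO and EC80 PEA controls · Repeats – n of 1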
The depositor's hits bear a star; . = not tested or not shown. The list is not random: actives were taken first. Their share in the collection is about 4.6%.

SMILES	GPR7 antagonist	OX1R antag-1	TAAR1 ag	OX1R antag-2	CHO parental Ca	TAAR1 antag
O=[N+]([O-])c1cccc(Nc2c([N+](=O)[O-])ccc3nonc23)c1	-11.3	-9.8	2.5	-8.5	-4.3	-16.7
COC(=O)c1[nH]c2ccccc2c1NC(=O)CNC1CCCCC1	-3.8	-34.1	21.3	22.9	-19.2	60.6*
CN(C)C(/C=C/Nc1ccc([N+](=O)[O-])cc1)=C(C#N)C#N	-7.9	-4.4	2.9	58.2*	-6.3	7.7
Cc1cc(C)cc(OCC(=O)OCC(=O)c2ccc3c(c2)NC(=O)CO3)c1	-8.7	7.2	18.6	24.0	38.3*	16.6
CN(c1ccc(OCC(=O)OCC(=O)Nc2ccccc2)cc1)S(=O)(=O)c1ccc(F)cc1	-9.3	-5.2	21.1	12.1	-2.6	30.8
O=c1[nH]c(C2CCN(S(=O)(=O)c3cccc(Cl)c3)CC2)nc2c1nnn2Cc1ccccc1	11.0	.	2.8	.	.	-10.1
O=C(Nc1nnc(C2CC2)s1)c1ccc(Cl)c(S(=O)(=O)N2CCc3ccccc3C2)c1	-5.4	9.5	9.9	29.8	-0.1	57.1*
C=CCn1c(=N)c(C(=O)NCCCOC)cc2c(=O)n3cc(C)ccc3nc21	-6.1	-10.4	3.7	57.6*	-10.3	-1.8
CN(Cc1nc2ccccc2n1C)C(=O)c1ccco1	-16.2	-3.9	0.3	-1.1	3.0	-3.0
CCn1c(CSc2nc3ccccc3s2)nc2ccccc21	-4.8	79.2*	20.5	100.4*	54.7*	37.8
COC1C(O)CCC2(CO2)C1C1(C)OC1CC=C(C)C (stereo unspecified)	.	.	0.5	.	.	-33.0
CCCC1NC(=O)c2cccnc2-n2c1nc1ccc(C)cc1c2=O (stereo unspecified)	.	.	1.0	.	.	-15.0
CC(=O)Nc1ccc(/C=C(\C#N)C(=O)NC2CCCCC2C)cc1 (stereo unspecified)	20.1*	-25.0	5.7	22.0	-5.1	6.4
COc1cc(C(=O)NCCCN(C)C)ccc1OCC(=O)Nc1cccc(C(F)(F)F)c1	0.1	-1.1	10.7	10.2	3.5	3.6
O=[N+]([O-])c1ccc2c(c1)CO[C@]21O[C@H](CCO)C[C@H](O)[C@H]1O	.	.	3.2	.	.	3.2
O=C(COC(=O)c1c2c(nc3ccccc13)/C(=C/c1cccc([N+](=O)[O-])c1)CCC2)NC1CCS(=O)(=O)C1 (stereo unspecified)	7.6	14.6	11.1	30.1	9.9	50.6*
Cc1cc2c(cc1S(=O)(=O)N1CCN(c3ccc(Cl)cc3)CC1)OCCN2C	-1.6	-23.5	-1.6	-6.5	2.5	2.3
Cc1ccc(CN2C(=O)CCC2(C)c2nnnn2-c2ccc3c(c2)OCCO3)cc1 (stereo unspecified)	.	.	1.8	.	.	-16.6
Cc1ccc(Nc2cc(C)nc(-c3ccccc3O)n2)cc1	-8.2	-14.3	11.1	27.9	-7.2	21.0
CC1=NNC(=O)/C1=C\c1cn(-c2ccccc2)nc1-c1ccccc1	55.4*	96.4*	30.8	19.2	92.5*	60.8*
Cc1ccccc1NC(=O)c1cc(S(=O)(=O)N2CCOCC2)ccc1F	3.7	-0.2	6.8	46.7*	-0.7	8.2
COc1ccc(C)cc1NC(=O)CN1CCCN(S(=O)(=O)c2ccc(Br)cc2)CC1	17.6	-25.9	9.8	24.3	-13.6	0.4
Cc1ccccc1OC(C)C(=O)Nc1ccc(S(=O)(=O)N2CCCC2)cc1 (stereo unspecified)	-3.8	-20.1	6.5	15.1	-12.7	-19.7
Cc1c(NC(=O)COC(=O)CSc2ccc(C(N)=O)cc2[N+](=O)[O-])c(=O)n(-c2ccccc2)n1C	7.3	1.6	6.9	71.3*	-4.2	-24.3
COC(=O)c1ccc(CSc2nc3ccccc3c(=O)n2Cc2ccco2)o1	-3.6	50.1*	6.5	14.5	37.2*	59.8*
SMILES	GPR7 antagonist	OX1R antag-1	TAAR1 ag	OX1R antag-2	CHO parental Ca	TAAR1 antag
COc1ccccc1CNc1nc(NCCOc2ccccc2Cl)c2sccc2n1	.	.	3.2	.	.	34.2
O=C(Nc1cccc(C(F)(F)F)c1)NC1CCN(S(=O)(=O)c2ccc(F)cc2)CC1	9.5	-4.6	13.3	7.0	33.6*	17.7
Cc1cccc(C)c1NC(=O)CN(c1ccccn1)S(=O)(=O)c1ccc(F)cc1	-2.6	-11.3	14.6	-1.1	-7.4	-2.4
Cc1ccc(C)c(C(=O)CSc2nc(N)cc(=O)[nH]2)c1	3.5	17.3	4.1	5.3	-4.3	-0.4
CCOC(=O)C1CCCN(c2c(N3CCc4ccccc4C3)c(=O)c2=O)C1 (stereo unspecified)	21.8*	.	.	.	.	.
Cc1ccc(S(=O)(=O)NCc2ccc3c(c2)OCO3)cc1C	12.9	-9.6	-1.7	33.5	1.0	9.7
CC(C)Cn1c(N)c(C(=O)CSc2ccc3c(c2)OCCO3)c(=O)n(C)c1=O	8.5	21.1	23.0	23.0	54.5*	44.3
CN(C)/C=N/c1ncc(C(=O)c2ccc3ccccc3c2)s1	4.1	-22.9	8.2	42.0*	-16.2	6.0
COc1ccc(CN2CCc3ccc(NC(=O)CCc4ccccc4OC)cc3C2)c(O)c1	19.1	-24.1	6.3	12.8	-9.4	59.1*
CC(C)Oc1ccc(F)cc1-c1cc(C(=O)Nc2ccccc2)[nH]n1	.	.	4.0	.	.	50.1*
COc1c(C)cc(Br)cc1C(=O)Nc1cccc(NC(=O)c2ccco2)c1	-16.4	5.7	.	11.4	-13.6	.
O=C(O)c1cccc(Nc2nc(-c3ccc([N+](=O)[O-])cc3)nc3ccccc23)c1	-10.5	.	3.2	.	.	4.3
Cc1ccn2cc(-c3ccc4c(c3)NC(=O)CO4)nc2c1	16.9*	-12.7	-0.1	10.2	1.1	-3.6
CC(C)C[C@@H]1COc2cccc(N3CCCC3)c2S(=O)(=O)N1	.	.	-0.9	.	.	7.8
Cc1ccccc1N(CC(=O)NC1CCCCC1)C(=O)CNC(=O)c1cccs1	-4.0	-30.1	-1.6	15.8	-21.3	7.0
O=c1[nH]c2cc3c(cc2cc1CN(CCc1ccccc1)Cc1nnnn1CC1CCCO1)OCO3 (stereo unspecified)	-12.6	-12.4	7.0	8.7	-14.6	6.9
COc1ccc(-c2ccc(C(=O)Nc3cccc(C(C)=O)c3)c3occc23)c(C)c1	.	.	0.2	.	.	39.9
CCN(CC(=O)Nc1c(F)cccc1F)C(=O)CCCSc1nc2ccccc2[nH]1	.	.	3.8	.	.	-10.1
O=S1(=O)N[C@@H](Cc2ccccc2)COc2cc(N3CCCCC3)ccc21	.	.	-1.3	.	.	1.4
Cc1ccccc1OCc1nnc(SC(C)C(=O)O)n1Cc1ccccc1 (stereo unspecified)	-2.2	4.3	10.5	62.7*	-20.2	1.6
